From ChEMBL document CHEMBL4513216, “Probing the Open Global Health Chemical Diversity Library for Multistage-Active Starting Points for Next-Generation Antimalarials” (ACS Infect Dis, 2020)

Assay: Toxicity liver stage against HepG2, at 10uM
Format: cell-based
Design: test concentration 10 uM, cell line HepG2-A16-CD81EGFP
Conditions: human, HepG2-A16-CD81EGFP cells; read-out: INHIBITION
In short: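 Uninfected HepG2-A16-CD81EGFP cells, 3 × 10^3 per well, 1536-well, plated on prespotted compound at 10 μM final, parasite-free screening media added to match infected plates; puromycin 10 μM positive, DMSO 0.5% negative; run in parallel with 48 h PbLuc assay at 37 °C, 5% CO2; viability by CellTiter-Glo luminescence, normalized to controls.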

| SMILES | cytotoxicity at 10 µM [%] |
| --- | --- |
| CCCc1cc(=O)[nH]c(-n2nc(-c3cccs3)cc2N)n1 | 11.2 |
| c1cc(-c2ccc3c(c2)C2(CCNCC2)CC3)ccn1 | 56.9 |
| O=C(NCC1CC1)C12CC(CN1Cc1nccs1)C2 | -4.6 |
| O=C([C@H]1C[C@H]2OCC[C@H]2N(CC2CC2)C1)N1CCCC1 | -0.542 |
| O=C(Nc1ccccc1F)c1nn(C2CCS(=O)(=O)C2)c2c1CCCC2 (stereo not given) | 6.17 |
| O=C(NCCCN1CCCCC1)c1ccc(-n2ccc3ccccc32)s1 | -6.19 |
| CC(C(=O)NC1CCN(C)CC1)n1nc(C(F)(F)F)c(Cl)c1C1CC1 (stereo not given) | -8.17 |
| Cc1cc2c(cc1Cl)C=CC1(CCN(CC(=O)N3CCCC3)CC1)O2 | -8.05 |
| CCOc1ccc(CN2CCCC(c3cc4ncccc4[nH]3)C2)cc1 (stereo not given) | 1.18 |
| Fc1ccc(CN2CCCC(c3cc4ncccc4[nH]3)C2)cc1 (stereo not given) | -1.87 |
| Cc1cc2c(=O)n3c(nc2s1)CCN(C(=O)c1sc(C)nc1C)CC3 | -0.579 |
| CN1CCC(c2cccc(Cc3ccc(C(F)(F)F)cc3)n2)CC1 | 3 |
| CN(C(=O)Nc1ccncc1)C1CCN(c2ccc(Cl)cc2)CC1 | 1.44 |
| O=C(CCn1cncn1)NCC1CCS(=O)(=O)C1 (stereo not given) | -48.3 |
| O=C(Nc1cncc(Br)c1O)c1ccon1 | 15.4 |
| CCc1nnc(CNc2ccc(CC(=O)N3CCSCC3)cc2)o1 | 7.37 |
| CC(OCC1CC1)C(=O)Nc1cccc(C(=O)Nc2ccncc2)c1 (stereo not given) | 7.12 |
| COc1ccc2c(c1)OCC(CNC1CCc3nc(C)nn3C1)=C2 (stereo not given) | 1.84 |
| CC(C)(C)n1ncc(NCC(O)c2ccc(F)c(F)c2)c(Cl)c1=O (stereo not given) | 54.1 |
| COc1ccc(C)cc1CN1CCn2cccc2C1C (stereo not given) | 18.3 |
| COc1ccsc1C(=O)NC1CCN(c2cccc(F)c2)CC1 | 18.3 |
| CC(C)CCN(C(=O)Nc1cccc(C(=O)N(C)C)c1)C1CC1 | -14.2 |

| SMILES | cytotoxicity at 10 µM [%] |
| --- | --- |
| CN(CCOc1ccccc1)C(=O)Nc1cccn(C)c1=O | -11.3 |
| COCC(=O)NC(C)c1sc(-c2ccccc2F)nc1C (stereo not given) | 5.41 |
| CC(C)c1ccc(/C=C/CC(=O)NC2CCN(C(N)=O)CC2)cc1 | 7.1 |
| N#Cc1c(Cl)nsc1NCc1ccnc(OCC(F)(F)F)c1 | 12.5 |
| CC(Cn1ccnc1)NC(=O)N(C)Cc1ccco1 (stereo not given) | -0.687 |
| Cc1cc(CN(C)CCN(C)c2ccccc2)no1 | -4.65 |
| CCSCCC(C)N(C)C(=O)c1ccc(C)o1 (stereo not given) | -3.75 |
| CCNc1ccnc(CN2CCCC2C(=O)Nc2nccs2)c1 (stereo not given) | 4.32 |
| CCCC1CCCN(C(=O)Nc2cccnc2OC)CC1 (stereo not given) | 4.52 |
| Cc1cnn(CCNCc2ccc(OCc3cscn3)cc2)c1 | -5.48 |
| Cc1cccc2c1OCCCC2NCc1nnc2n1CCCCC2 (stereo not given) | -0.699 |
| Cc1nn(C)c(N(C)C)c1CNCC(O)COc1cccc(F)c1 (stereo not given) | 6.2 |
| COc1ccc(-c2nnc(SC(C)C(=O)NC(C)(C)C)[nH]2)c(OC)c1 (stereo not given) | 66.5 |
| CC(Cn1cccn1)NCc1nc(-c2cccnc2)no1 (stereo not given) | -0.813 |
| CCOCc1ccccc1NC(=O)NCC(C)(O)c1cc(C)oc1C (stereo not given) | -1.48 |
| CCNC(=O)CN(CC)C(=O)Cc1csc(C(C)C)n1 | 1.29 |
| COc1cccc(CNc2cc(C)nc(-c3ccncc3)n2)c1OC | 46.5 |
| O=S(=O)(N1CCCC1)N1CCc2sccc2C1 | 1.7 |
| CN(Cc1cccnc1)C(CO)c1cccc(Br)c1 (stereo not given) | -5.37 |
| CC(Nc1ccc(F)cc1)c1nnnn1-c1ccccc1 (stereo not given) | 1.81 |
| CC(SCC(=O)N(C)CC(=O)NC1CC1)c1ccccc1F (stereo not given) | -2.49 |
| NCc1ccnc(Oc2ccc(F)cc2)c1 | 12.4 |

| SMILES | cytotoxicity at 10 µM [%] |
| --- | --- |
| CN(Cc1c(F)cccc1Cl)C(=O)CN(C)C1CCc2ccccc21 (stereo not given) | 11.3 |
| CCN(c1ccc(C(=O)NCc2cc[nH]n2)cc1)C(C)C | 11.9 |
| COCCCN1CCCN(C(C)C(=O)Nc2cccc(I)c2)CC1 (stereo not given) | -8.34 |
| CCc1nc(CN2CCCN(c3ncnc4ccccc34)CC2)no1 | 43.6 |
| CC(NC(=O)c1cc(-c2cccc(Cl)c2)no1)C(=O)N1CCCC1 (stereo not given) | 3.59 |
| CS(=O)(=O)N1C[C@H]2CN(CC3CC3)C(=O)[C@H]2C1 | 6.53 |
| O=C1CO[C@@H]2CN(S(=O)(=O)c3ccc(F)cc3)C[C@H]2N1 | 4.59 |
| CC(C)N1CCCN(c2nc(-c3cccnc3)nc3c2cnn3C)CC1 | 28.2 |
| Cc1nonc1-c1nc(C(C)C)nn1-c1ccc2c(c1)OCO2 | -6.9 |
| CN(Cc1ccc(-n2cccn2)cc1)c1cc(N)nc(N)n1 | 86.7 |
| CCc1nc(C)cc(N2CCCC(C(=O)c3ccc(OC)cc3C)C2)n1 (stereo not given) | 9.99 |
| CCN(CC)C(=O)[C@@H]1C[C@@H](n2cc(-c3ccccn3)nn2)CN1 | 9.63 |
| Cc1ccc2cc(C3(O)CCN(C(=O)CSC(C)C)CC3)ccc2n1 | 22 |
| CC(C)c1nc(CN2CCc3onc(-c4cccc(F)c4)c3C2)no1 | 5.56 |
| CCN1CCCC1CN(Cc1ccon1)CC1CCN(CCOC)CC1 (stereo not given) | -0.525 |
| c1ccc(C2CCCN(c3ncnc4c3CCNC4)CC2)cc1 (stereo not given) | 58.5 |
| Cc1noc(-c2ccnc(Oc3cccc(CN4CCCC4)c3F)c2)n1 | -7.07 |
| Cc1cc2c(N3CCCC(OCc4cccnc4)C3)ncnc2s1 (stereo not given) | 39 |
| O=C(NC1CCCCC1)N1CCC(n2cc(-c3ccccn3)nn2)CC1 | 4.49 |
| CC(C)CCC1=NC2(CCN(C(=O)CN3CCCC3=O)CC2)C(=O)N1 | -3.07 |
| Cc1nc(C)c(-c2ccn(CC(=O)Nc3cnn(C)n3)n2)s1 | 74 |
| COc1cc(N2CCCC(CO)(Cc3ccccc3F)C2)ncn1 (stereo not given) | 45.7 |

| SMILES | cytotoxicity at 10 µM [%] |
| --- | --- |
| O=C(c1coc(COc2cccc3cnccc23)n1)N1CCCCCC1 | -128 |
| CCCc1nc(C)c(CNc2nc(C)nc3onc(C)c23)s1 | 1.6 |
| CCCN(Cc1nc2ccccc2[nH]1)Cc1ccccc1OC | -39.6 |
| CC1(C)CNC(=O)c2nc(CCCN3CCCC3)[nH]c2C1 | -12.4 |
| CCCn1ncc(CN2CCCC(C(=O)c3ccc(SC)cc3)C2)c1C (stereo not given) | -3.25 |
| Cc1csc2ncnc(N3CCC(Cn4cc(C(C)(C)O)nn4)CC3)c12 | 49.2 |
| CCSc1ncc(CN2CCC(O)(CN3CCOCC3)C(C)(C)C2)cn1 (stereo not given) | 7.49 |
| OCC1(CCOc2ccccc2)CCCN(c2ccc(Cl)cn2)C1 (stereo not given) | 7.52 |
| COC(=O)N1CCCCC1C(=O)N1CCN(c2cccnc2)CC1 (stereo not given) | -10.6 |
| CN(C)C(=O)c1ccc(C2CCCN2C(=O)c2cccc3c2OCC3)s1 (stereo not given) | 4.1 |
| COc1cccc(CCC2CCCN(C(=O)c3n[nH]c4c3CCC4)C2)c1 (stereo not given) | 4.48 |
| COc1ccccc1CN(C)c1nccc(-c2cn(C)nc2C)n1 | 53.8 |
| CSCC(=O)N1CCCN(c2ccccc2C)CC1 | 8.14 |
| Cc1ncc(C)c(N2CCCC(CO)(Cc3cccc(Cl)c3)C2)n1 (stereo not given) | 59.4 |
| Cc1nc(N2CC[C@@H](NC(=O)c3cnccn3)[C@H](O)C2)c2ccsc2n1 | 38.6 |
| CCCOc1ccc(CNc2cncc(-n3cccn3)n2)cc1 | 11.7 |
| CCCc1ccc(S(=O)(=O)Nc2ccc(=O)n(C)c2)cc1 | 43.5 |
| CC(C)OCc1cccc(CNc2cnn(C)c(=O)c2Cl)c1 | 29.5 |
| c1nc(N2CCCC(Cn3cncn3)C2)c2sccc2n1 (stereo not given) | 6.74 |
| CC1CN(CC2CCCC2)CCN1c1ccc2nncn2n1 (stereo not given) | 6.36 |
| c1ccc2sc(CN3CCOC(Cn4cncn4)C3)nc2c1 (stereo not given) | -0.489 |
| O=C(O)CCC(=O)N1CCN(CC2CC2)c2ncccc2C1 | -101 |

| SMILES | cytotoxicity at 10 µM [%] |
| --- | --- |
| CNC(=O)[C@@H]1C[C@H]2CN(Cc3c(C)noc3C)C[C@H]2N1C(C)C | -107 |
| CN(C)CCOCC1CN(Cc2cccc(F)c2)Cc2nccn2C1 (stereo not given) | -131 |
| c1ccc(-c2ccc(C3CNCCO3)nc2)cc1 (stereo not given) | 2.36 |
| CCn1ncc2c1C(COCC1CC1)CN(c1ccc(C)nn1)C2 (stereo not given) | 11.4 |
| Cc1cccc(CN2CCO[C@H]3[C@@H](OCc4ccncc4)CC[C@@H]32)n1 | -85.4 |
| O=C(NC1CCC1)[C@@H]1C[C@@H]2CCN(CCc3ccccc3)C[C@H]2O1 | -72.7 |
| O=C(c1ccco1)N1CC[C@@H]2O[C@@H](COCCN3CCCC3)CC[C@@H]21 | -76.8 |
| COc1ccc(CN2C[C@@H]3OCCN(CCN4CCCC4)[C@@H]3C2)cc1 | -82.4 |
| Clc1cccc(C[C@@H]2NCCC[C@@H]2Nc2ccccc2)c1 | 89.3 |
| N#Cc1ccc(N2CCCC3(CCN(c4cccnc4)CC3)C2)cc1 | 55.5 |
| O=S1(=O)c2ccccc2C2(CCN(Cc3ccccc3)C2)N1CC1CC1 (stereo not given) | 16.3 |
| Cc1csc(NC(=O)c2cnc(C3CCCN3)cn2)n1 (stereo not given) | -41 |
| O=S(=O)(c1cccs1)N1CCCC2(COCCN(c3cccnc3)C2)C1 (stereo not given) | -78.5 |
| COc1cccc(CN2CCc3nc(C(=O)NCC(C)C)sc3CC2)c1 | 16.8 |
| Cc1noc(C)c1CN1Cc2ccnn2CC(C(=O)NCC2CC2)C1 (stereo not given) | -69.2 |
| COc1cc(N2C[C@H]3CN(Cc4ccccn4)C[C@H]3C2)ncn1 | -96.3 |
| c1ccc2c(c1)N(CC1CCOC1)CC21CCN(c2cnccn2)CC1 (stereo not given) | -94.7 |
| Cc1ccc(CN2CCOC3(CCCN(c4cccc(F)c4)C3)C2)o1 (stereo not given) | -70 |
| O=C1CC[C@H]2[C@H](CCN2S(=O)(=O)C2CC2)N1CCN1CCCC1 | -88.9 |
| CC(C)C[C@H](N)C(=O)N1CCSc2ccccc2C1 | 0.318 |
| c1cnc(N2CCC3(CC2)CN(CC2CC2)c2ccccc23)nc1 | 19.9 |
| CC(C)CS(=O)(=O)N1C[C@@H]2C[C@H](C(=O)N3CCOCC3)[C@H](C1)O2 | -2.71 |
